{"source": "ChEMBL document CHEMBL4229376", "about": "“Optimization of the pharmacokinetic properties of potent anti-trypanosomal triazine derivatives” (Eur J Med Chem, 2018)", "key": {"Peritoneal macrophage": {"system": "Peritoneal macrophage", "assay": "Cytotoxicity against mouse primary peritoneal macrophages after 72 hrs by resazurin dye-based fluorimetric analysis", "type": "cell-based"}, "[1]": {"assay": "Drug uptake in Swiss mouse blood at 25 mg/kg, po administered as single dose after 2 hrs by UPLC/MS/ESI analysis", "type": "ADME, organism-based", "conditions": "whole blood, read-out: Drug uptake", "procedure,_shortened": "(§1)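 Mice were given the compound orally as a single dose of either 25 or 50 mg/kg, one group per dose. Plasma concentrations were followed over time up to 24 h, and the pharmacokinetic parameters were derived from the concentration-time profile.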"}, "[2]": {"assay": "Half life in Swiss mouse infected with Trypanosoma brucei brucei Squib 427 at 50 mg/kg, po bid for 5 days after 24 hrs by UPLC/MS/ESI analysis", "type": "ADME, organism-based", "conditions": "in vivo"}, "[3]": {"assay": "Drug level in Swiss mouse blood infected with Trypanosoma brucei brucei Squib 427 at 50 mg/kg, po bid for 5 days measured after 1 hr after last dose by UPLC/MS/ESI analysis", "type": "ADME, organism-based", "conditions": "whole blood, read-out: Drug uptake"}, "[4]": {"assay": "Drug uptake in Swiss mouse blood at 25 mg/kg, po administered as single dose after 4 hrs by UPLC/MS/ESI analysis", "type": "ADME, organism-based", "conditions": "whole blood, read-out: Drug uptake", "procedure,_shortened": "as §1"}, "[5]": {"assay": "Drug uptake in Swiss mouse blood at 50 mg/kg, po administered as single dose after 4 hrs by UPLC/MS/ESI analysis", "type": "ADME, organism-based", "conditions": "whole blood, read-out: Drug uptake", "procedure,_shortened": "as §1"}, "[6]": {"assay": "Clearance in Swiss mouse infected with Trypanosoma brucei brucei Squib 427 at 50 mg/kg, po bid for 5 days after 24 hrs by UPLC/MS/ESI analysis", "type": "ADME, organism-based", "conditions": "in vivo"}, "[7]": {"assay": "Drug uptake in Swiss mouse blood at 50 mg/kg, po administered as single dose after 1 hr by UPLC/MS/ESI analysis", "type": "ADME, organism-based", "conditions": "whole blood, read-out: Drug uptake", "procedure,_shortened": "as §1"}, "[8]": {"assay": "Drug metabolism in human liver microsomes assessed as CYP450 mediated compound […] by measuring parent compound remaining at 5 uM after 60 mins in presence of NADPH by UPLC/MS/ESI analysis", "type": "ADME", "conditions": "read-out: Stability"}, "[9]": {"assay": "Cmax in Swiss mouse at 25 mg/kg, po administered as single dose after 24 hrs by UPLC/MS/ESI analysis", "type": "ADME, organism-based", "set-up": "dose 25 mg/kg, route oral", "conditions": "in vivo", "procedure,_shortened": "(§2)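 Mice in groups received one oral dose of 25 or 50 mg/kg. Plasma concentrations were followed over time up to 24 h, and PK parameters including T1/2 were derived from the concentration–time profile.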"}, "[10]": {"assay": "Protein binding in mouse plasma assessed as drug recovery at 10 uM after 6 hrs by equilibrium dialysis and LC-MS analysis", "type": "ADME, cell-free", "conditions": "read-out: Drug recovery"}, "[11]": {"system": "Trypanosoma brucei brucei", "assay": "Antitrypanosomal activity against Trypanosoma brucei brucei Squib 427 infected in Swiss mouse assessed as mean survival days at 10 mg/kg, ip administered as single dose for 5 days", "type": "functional", "procedure,_shortened": "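Acute mouse infection model with T. b. brucei. Dosing ran for 5 days after infection, orally or intraperitoneally, once or twice daily. Groups were 3 mice each, with vehicle-treated infected controls. The read-out was mean survival time in days, plus the number of survivors on day 14 post-infection.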"}, "[12]": {"assay": "Clearance in Swiss mouse at 25 mg/kg, po administered as single dose after 24 hrs by UPLC/MS/ESI analysis", "type": "ADME, organism-based", "conditions": "in vivo", "procedure,_shortened": "as §2"}, "[13]": {"system": "Trypanosoma brucei brucei", "assay": "Antitrypanosomal activity against Trypanosoma brucei brucei Squib 427 infected in Swiss mouse assessed as mouse survival at 50 mg/kg, po administered as single dose for 5 days and measured on day 14 post infection", "type": "functional, organism-based", "procedure,_shortened": "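Acute T. b. brucei mouse infection model. Dosing was PO or IP at 10–50 mg/kg, once (SID) or twice (BID) daily for 5 days after infection, with 3 mice per group. […] Read-outs were mean survival time and survivors on day 14 post infection.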"}}, "note": "The source made the active and inactive calls. No cut-off for these calls is given here."}
{"smiles": "Nc1nc(Nc2ccc(F)cc2)nc(Oc2ccc(F)cc2)n1", "values": [{"measurement": "IC50", "setting": "Peritoneal macrophage", "result": "> 64", "unit": "µM"}, {"measurement": "concentration at 2 h", "setting": "[1]", "result": 1320, "unit": "ng/mL"}, {"measurement": "half-life", "setting": "[2]", "result": 1.33, "unit": "h"}, {"measurement": "concentration at 1 h", "setting": "[3]", "result": 3800, "unit": "ng/mL"}, {"measurement": "concentration at 4 h", "setting": "[4]", "result": 929, "unit": "ng/mL"}, {"measurement": "concentration at 4 h", "setting": "[5]", "result": 2030, "unit": "ng/mL"}, {"measurement": "CL/F", "setting": "[6]", "result": 89.9, "unit": "mL/min"}, {"measurement": "concentration at 1 h", "setting": "[7]", "result": 1730, "unit": "ng/mL"}, {"measurement": "remaining at 1 h, 5 µM", "setting": "[8]", "result": 65, "unit": "%"}, {"measurement": "Cmax", "setting": "[9]", "result": 1180, "unit": "ng/mL"}, {"measurement": "recovery at 6 h, 10 µM", "setting": "[10]", "result": 75.4, "unit": "%"}, {"measurement": "MST", "setting": "[11]", "result": 7, "unit": "days"}, {"measurement": "CL/F", "setting": "[12]", "result": 70.1, "unit": "mL/min"}, {"measurement": "Activity", "setting": "[13]", "result": "inactive"}]}
